Experiments:
SiHa = assay: Cytotoxicity against human SiHa cells after 48 hrs by MTT assay; type: functional, cell-based
In short: (§1)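 Cells kept at 37 °C under 5% CO2, plated and allowed to attach for 24 h, then exposed in quadruplicate wells for 48 h to five saline-dissolved concentrations. IC50 is the mean of three independent experiments.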

A549 [1] = assay: Cytotoxicity against human A549 cells after 48 hrs by MTT assay; type: functional, cell-based; conditions: A549, 48 h; in short: as §1
HeLa = assay: Cytotoxicity against human HeLa cells after 48 hrs by MTT assay; type: functional, cell-based; in short: as §1
A549 [2] = assay: Induction of cell cycle arrest in human A549 cells assessed as accumulation at S phase at 0.5 uM after 48 hrs using propidium iodide staining by FACS analysis (reference value: 36.7 %); type: functional
A549 [3] = assay: Induction of cell cycle arrest in human A549 cells assessed as accumulation at G1 phase at 0.5 uM after 48 hrs using propidium iodide staining by FACS analysis (reference value: 59.9 %); type: functional
A549 [4] = assay: Induction of cell cycle arrest in human A549 cells assessed as accumulation at sub-G1 phase at 0.5 uM after 48 hrs using propidium iodide staining by FACS analysis (reference value: 21.7 %); type: functional
A549 [5] = assay: Induction of cell cycle arrest in human A549 cells assessed as accumulation at G1 phase at 0.1 uM after 48 hrs using propidium iodide staining by FACS analysis (reference value: 59.9 %); type: functional
A549 [6] = assay: Induction of cell cycle arrest in human A549 cells assessed as accumulation at S phase at 0.1 uM after 48 hrs using propidium iodide staining by FACS analysis (reference value: 36.7 %); type: functional
A549 [7] = assay: Induction of cell cycle arrest in human A549 cells assessed as accumulation at G2/M phase at 0.1 uM after 48 hrs using propidium iodide staining by FACS analysis (reference value: 3.2 %); type: functional
A549 [8] = assay: Induction of cell cycle arrest in human A549 cells assessed as accumulation at sub-G1 phase at 0.1 uM after 48 hrs using propidium iodide staining by FACS analysis (reference value: 21.7 %); type: functional

COc1cc([C@@H]2c3cc4c(cc3C[C@H]3COC(=O)[C@@H]32)OCO4)cc(OC)c1OC(=O)N[C@@H](CCSC)C(=O)N1CCN(c2ccc([N+](=O)[O-])cc2)CC1 was tested. Which IC50 (SiHa) did it give?
The IC50 was 160 nM.

And the IC50 (A549 [1])?
Its IC50 is 183 nM.

And the IC50 (HeLa)?
The IC50 was 0.191 µM.

COc1cc([C@@H]2c3cc4c(cc3C[C@H]3COC(=O)[C@@H]32)OCO4)cc(OC)c1O [4'-DEMETHYLDEOXYPODOPHYLLOTOXIN] was tested. Which IC50 (SiHa) did it give?
Its IC50 is 2070 nM.

What about the IC50 (A549 [1]) of the same compound?
The IC50 was 3750 nM.

What about the IC50 (HeLa) of the same compound?
Its IC50 is 7.43 µM.

How did the IC50 (SiHa) turn out when COc1cc([C@@H]2c3cc4c(cc3C[C@H]3COC(=O)[C@@H]32)OCO4)cc(OC)c1OC(=O)NCC(=O)N1CCN(C2CCCC2)CC1 was run?
The IC50 was 135 nM.

What about the IC50 (A549 [1]) of the same compound?
Its IC50 is 1720 nM.

What about the IC50 (HeLa) of the same compound?
Its IC50 is 3.07 µM.

COc1cc([C@@H]2c3cc4c(cc3C[C@H]3COC(=O)[C@@H]32)OCO4)cc(OC)c1OC(=O)NCC(=O)N1CCN(C)CC1 was tested. Which IC50 (SiHa) did it give?
Its IC50 is 4970 nM.

What about the IC50 (A549 [1]) of the same compound?
The IC50 was 3960 nM.

And the IC50 (HeLa)?
The IC50 was 0.703 µM.

Which IC50 (SiHa) does the source give for COc1cc([C@@H]2c3cc4c(cc3C[C@H]3COC(=O)[C@@H]32)OCO4)cc(OC)c1OC(=O)N[C@@H](Cc1ccccc1)C(=O)N1CCNCC1 here?
Its IC50 is 160 nM.

What about the IC50 (A549 [1]) of the same compound?
Its IC50 is 80.2 nM.

What about the IC50 (HeLa) of the same compound?
The IC50 was 0.433 µM.

For COc1cc([C@@H]2c3cc4c(cc3C[C@H]3COC(=O)[C@@H]32)OCO4)cc(OC)c1OC(=O)N[C@H](CCSC)C(=O)N1CCNCC1, which IC50 (SiHa) is on record?
The IC50 was 83.9 nM.

And the IC50 (A549 [1])?
Its IC50 is 208 nM.

What about the IC50 (HeLa) of the same compound?
Its IC50 is 0.203 µM.

Which IC50 (SiHa) does the source give for COc1cc([C@@H]2c3cc4c(cc3C[C@H]3COC(=O)[C@@H]32)OCO4)cc(OC)c1OC(=O)NCC(=O)N1CCN(c2ccc(O)cc2)CC1 here?
The IC50 was 4760 nM.

What about the IC50 (A549 [1]) of the same compound?
The IC50 was 2390 nM.

And the IC50 (HeLa)?
Its IC50 is 7.01 µM.

With COc1cc([C@@H]2c3cc4c(cc3C[C@H]3COC(=O)[C@@H]32)OCO4)cc(OC)c1OC [DESOXYPODOPHYLLOTOXIN] as the compound, how does the IC50 (SiHa) read?
Its IC50 is 10200 nM.

And the IC50 (A549 [1])?
Its IC50 is 470 nM.

What about the IC50 (HeLa) of the same compound?
Its IC50 is 36 µM.

And the Activity (A549 [2])?
The Activity was 1.4%.

What about the Activity (A549 [3]) of the same compound?
Its Activity is 85.5%.

What about the Activity (A549 [4]) of the same compound?
Its Activity is 13.1%.

For COc1cc([C@@H]2c3cc4c(cc3[C@@H](O[C@@H]3O[C@@H]5CO[C@@H](C)O[C@H]5[C@H](O)[C@H]3O)[C@H]3COC(=O)[C@H]23)OCO4)cc(OC)c1O [ETOPOSIDE], which IC50 (SiHa) is on record?
The IC50 was 30700 nM.

And the Activity (A549 [5])?
The Activity was 26%.

And the Activity (A549 [6])?
Its Activity is 59.4%.

What about the IC50 (A549 [1]) of the same compound?
The IC50 was 14800 nM.

What about the IC50 (HeLa) of the same compound?
Its IC50 is 50.6 µM.

What about the Activity (A549 [7]) of the same compound?
The Activity was 10.5%.

What about the Activity (A549 [8]) of the same compound?
The Activity was 4.1%.
